The subject of series [1] is IGROV-1. Kind of series: Cytotoxicity against human IGROV1 cells. Format: cell-based. The gist of the method: (§1)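 NCI 60 human tumour cell line screen, second stage at five concentrations (100, 10, 1.0, 0.1 and 0.01 μM). Continuous drug exposure for 48 h, with cell growth estimated by sulforhodamine B protein staining. GI50 is the drug concentration giving a 50% reduction in net protein increase relative to control cells over the incubation.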

In another series the test system is OVCAR-4. As to the kind of experiment: Cytotoxicity against human OVCAR4 cells. It counts as cell-based. The gist of the method:
as §1

Series [2] relates to RPMI-8226. As to the kind of experiment: Anticancer activity against human RPMI8226 cells after 48 hrs by sulforhodamine B assay. The note with it: RPMI-8226, 48 h. Format: functional. An outline of the steps:
(§2)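 NCI 60-cell-line in vitro screen, second stage: five concentration levels (100, 10, 1.0, 0.1 and 0.01 μM) with 48 h continuous drug exposure. Cell growth was estimated by sulforhodamine B protein staining. GI50 is the drug concentration that gives a 50% reduction in net protein increase relative to control cells over the incubation.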

In the next series the test system is NCI-H460. As to the kind of experiment: Anticancer activity against human NCI-H460 cells after 48 hrs by sulforhodamine B assay. Format: functional. The following applies: NCI-H460, 48 h. An outline of the steps:
as §2
(The SRB assay estimates cell density from bound dye.)

The test system of another series is LOX IMVI. Kind of series: Anticancer activity against human LOXIMVI cells after 48 hrs by sulforhodamine B assay. Format: functional. An outline of the steps: as §2
The test system of series [3] is IGROV-1. Kind of series: Anticancer activity against human IGROV1 cells after 48 hrs by sulforhodamine B assay. Format: functional. The following applies: IGROV-1, 48 h. The gist of the method: as §2
The next series has as its system OVCAR-3. As to the kind of experiment: Anticancer activity against human OVCAR3 cells after 48 hrs by sulforhodamine B assay. Format: functional. The note with it: OVCAR-3, 48 h. The gist of the method:
as §2

The test system of the next series is NCI/ADR-RES. Kind of series: Anticancer activity against human NCI/ADR-RES cells after 48 hrs by sulforhodamine B assay. Format: functional. An outline of the steps:
as §2

The subject of the next series is T47D. Kind of series: Anticancer activity against human T47D cells after 48 hrs by sulforhodamine B assay. It counts as functional. An outline of the steps: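 NCI 60-cell-line screen, second stage. Five concentration levels (100, 10, 1.0, 0.1 and 0.01 μM), 48 h continuous drug exposure. Cell growth was estimated by sulforhodamine B protein staining. GI50 is the concentration giving a 50% reduction in net protein increase relative to control cells over the drug incubation. Compounds entered this stage after an earlier single-dose screen.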

The next series concerns CCRF-CEM. As to the kind of experiment: Cytotoxicity against human CCRF-CEM cells. It counts as cell-based. An outline of the steps:
as §1

For series [4], the system named is RPMI-8226. As to the kind of experiment: Cytotoxicity against human RPMI8226 cells. It counts as cell-based. An outline of the steps: as §1

Where only a bound is given, the exact number is not on record here.

As for `Oc1ccc(Cc2ccc(O)c(C3CC(c4ccc(Cl)cc4)=NN3)c2)cc1C1CC(c2ccc(Cl)cc2)=NN1` (stereo unspecified), the LC50 in the series with IGROV-1 [1], in the series with OVCAR-4, in the series on CCRF-CEM and in the series with RPMI-8226 [4] was greater than 100 µM in each case. Further, the GI50 – broadly, the concentration giving 50% growth inhibition – amounted to 5.09 µM with RPMI-8226 [2]; 2150 nM with NCI-H460; 1820 nM with LOX IMVI; 4.11 µM in the series with IGROV-1 [3]; 2590 nM with OVCAR-3; 2240 nM in the series on NCI/ADR-RES. In the series with T47D, this compound had a GI50 of 3.79 µM.

Source of the values: ChEMBL document CHEMBL1782042, “Efficient microwave-assisted synthesis and antitumor activity of novel 4,4'-methylenebis[2-(3-aryl-4,5-dihydro-1H-pyrazol-5-yl)phenols]” (Eur J Med Chem, 2011).
